M18AAP inhibitor = PfM18AAP inhibitors, malaria aminopeptidase, primary screen, biochemical, QFRET, recombinant enzyme; AID 1822, 2009; inhibition, % at 7.35 µM; H-Glu-NHMec fluorogenic cleavage; 1.2% of 290,000 active;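 active means inhibition above the campaign mean inhibition over all tested compounds plus 3 SD, cut at about 28% in these data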
RanGTP-Impb inh = inhibitors of RanGTP-importin-beta interaction, primary screen, biochemical, FRET, CFP-Ran, YFP-importin-beta, homogeneous. cell-free CFP-Ran/YFP-importin-beta FRET ratio. 1.1% of 300,000 active. AID 2216, 2009. inhibition, % (test concentration not listed). Ran GTPase (GTP-bound) - importin-beta complex;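 active means more than half of the replicate wells show a fall in the fluorescence ratio signal beyond about 16%, limit read from the data, passing the limit was not always enough; inconclusive means exactly half of the replicate wells pass the set limit; inactive means fewer than half of replicates pass the limit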
Runt-CBFb FRET = inhibitors of RUNX1 Runt–CBFb binding, primary screen, biochemical, FRET, Cerulean-Runt, Venus-CBFb, uHTS; Cerulean-Runt/Venus-CBFb FRET ratio 530/480, 1 h; Runt-related transcription factor 1 (Homo sapiens) + Core-binding factor subunit beta …; inhibition, % at 20 µM; 0.46% of 220,000 active; AID 1496, 2009;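 active means inhibition over about 50% at 20 µM in the single-dose screen, limit read from the data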
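System: Cerulean-labeled Runt domain protein | Quantity: 100 nM of each labeled protein | Schedule: 1 h compound exposure, room temperature | Detection: Fluorescence energy transfer, 422 nm excitation, 530/480 nm emission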
Hck-Nef inh = inhibitors of Nef-activated human Hck kinase, primary screen, biochemical, Z-Lyte FRET, 384-well, Hck-YEEI; inhibition, % at 20 µM; Tyrosine-protein kinase HCK (Homo sapiens), P08631; 0.68% of 220,000 active; Recombinant Hck-YEEI plus Nef, Z-Lyte FRET kinase assay;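 active means Hck-Nef kinase inhibition above about 50%, limit read from the data; inactive means inhibition below that limit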
Target sequence (P08631 whole entry, looked up): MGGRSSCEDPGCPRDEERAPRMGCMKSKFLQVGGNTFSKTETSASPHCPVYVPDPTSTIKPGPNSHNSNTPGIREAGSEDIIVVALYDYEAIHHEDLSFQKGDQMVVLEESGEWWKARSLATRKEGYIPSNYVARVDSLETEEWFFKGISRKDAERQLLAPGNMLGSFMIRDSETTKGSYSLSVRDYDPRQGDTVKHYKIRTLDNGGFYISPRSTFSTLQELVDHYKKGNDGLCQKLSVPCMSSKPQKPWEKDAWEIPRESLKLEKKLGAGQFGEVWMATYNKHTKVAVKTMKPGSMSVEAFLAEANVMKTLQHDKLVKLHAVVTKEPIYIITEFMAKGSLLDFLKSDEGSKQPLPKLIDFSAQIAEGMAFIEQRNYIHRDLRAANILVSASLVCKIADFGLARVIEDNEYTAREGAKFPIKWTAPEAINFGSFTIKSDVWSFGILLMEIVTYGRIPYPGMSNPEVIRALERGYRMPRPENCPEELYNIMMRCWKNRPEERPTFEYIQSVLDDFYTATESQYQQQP
RBBP9 inh = human RBBP9 inhibitors, primary screen, biochemical, fluorescence polarization, FP-Rh probe, HTS. AID 1515, 2009. inhibition, % at 7.94 µM. 0.2% of 220,000 active. recombinant RBBP9. Serine hydrolase RBBP9 (Homo sapiens), O75884;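 active means inhibition above the campaign mean of all tested compounds plus 3 SD, cut at about 14% in these data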
Target sequence (O75884 whole entry, looked up): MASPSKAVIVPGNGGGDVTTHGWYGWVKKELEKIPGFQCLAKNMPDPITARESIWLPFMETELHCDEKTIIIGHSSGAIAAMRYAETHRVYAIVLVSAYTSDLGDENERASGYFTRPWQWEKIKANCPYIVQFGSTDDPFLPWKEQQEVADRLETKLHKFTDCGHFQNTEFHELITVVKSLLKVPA
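Test system: recombinant human RBBP9; Timing: 30 min then 45 min, 25 °C; Detection: fluorescence polarization; Control set: RBBP9 with DMSO as uninhibited control, no-protein wells as full inhibition; Compound dosing: one concentration, 7.94 µM nominal, 0.794% DMSO; Probe or stimulus: FP-Rh activity-based probe, 375 nM before mixing.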
Runt-SMMHC FRET = inhibitors of RUNX1 Runt–CBFb-SMMHC binding, primary screen, biochemical, FRET, Cerulean-Runt, Venus-CBFb-SMMHC, uHTS; Runt-related transcription factor 1 (Homo sapiens) + Core-binding factor subunit beta …; Cerulean-Runt/Venus-CBFb-SMMHC FRET ratio 530/480, 1 h; inhibition, % at 20 µM; 0.74% of 220,000 active; AID 1434, 2008;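 active means mean inhibition across duplicate retests at 20 µM reaching about 50%, limit read from the data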;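 further: inhibitors lower the FRET ratio by blocking Runt binding to CBFb-SMMHC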
Hck-Nef confirm = retest of Hck:Nef kinase inhibitor hits, confirmation, biochemical, Z-Lyte FRET, 384-well, p-Tyr peptide counterscreen | calls only at 10 µM | Recombinant Hck-YEEI:Nef, Z-Lyte FRET kinase assay | 28% of 1,300 active | shares compounds with Hck-Nef inh | AID 463188, 2010;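 active means average inhibition of at least 50%, with Z-scores no higher than 3 in both the phospho-tyrosine peptide and fluorescence counterscreens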
Of the large screens only hits and unclear results are named; the others gave an inactive call (follow-up assays come after a bar, where shown). Sampled rows, rich in hits. Any-hit rate of the full collection: about 2.9%.

FC(F)(F)Oc1ccc(Nc2nc(N3CCOCC3)nc(N3CCOCC3)n2)cc1	none (no result: Runt-CBFb FRET, Hck-Nef inh, RBBP9 inh, Runt-SMMHC FRET)
CCOC(=O)COc1ccc(/C=C2/SC(=Nc3ccccc3)N(Cc3cccnc3)C2=O)cc1OC	Hck-Nef inh 70.9 | Hck-Nef confirm inactive
Oc1c(/C=C/C=C/C=Nc2ccccc2)sc(=S)n1Cc1ccccc1	Hck-Nef inh 50.2 | Hck-Nef confirm inactive
COc1cc(/C=C/C(=O)OCC(=O)Nc2sc3c(c2C#N)CCC(C)C3)ccc1OCC#N (stereo unspecified)	Hck-Nef inh 50.9 | Hck-Nef confirm inactive
CCN1CCCc2cc(CN(CCN3CCOCC3)C(=S)Nc3ccc(OC)c(OC)c3)ccc21	Hck-Nef inh 52.2 | Hck-Nef confirm inactive
Cc1ccc(-c2nnc(-c3ccc(NC(=O)c4ccco4)cc3)o2)cc1	Hck-Nef inh 108.0 | Hck-Nef confirm inactive
COc1ccc(-c2cc3ccccc3oc2=O)cc1NC(=S)NC(=O)c1ccc2c(c1)OCCO2	RanGTP-Impb inh inconclusive, Hck-Nef inh 51 (no result: Runt-CBFb FRET) | Hck-Nef confirm active
C/C=C/C(=O)N(CC)c1ccccc1C	none (no result: RanGTP-Impb inh, Hck-Nef inh)
O=c1[nH]c2c(s1)C(c1ccc(O)cc1)C1C3CCC(C3)C1S2 (stereo unspecified)	none
CCN(Cc1ccccc1)C(=O)c1cc2c(OC)c(OC)c(OC)cc2[nH]1	none (no result: Runt-CBFb FRET, Hck-Nef inh, RBBP9 inh, Runt-SMMHC FRET)
COc1cc(/C=C/C(=O)OCC(=O)NCC2CCCO2)ccc1OCC#N (stereo unspecified)	none
COc1ccc(-c2nn(-c3ccccc3)cc2C(N)=O)cc1OC	none (no result: Runt-CBFb FRET, Hck-Nef inh, RBBP9 inh, Runt-SMMHC FRET)
O=C(NCC1CCN(C(=O)c2c(F)c(F)c(F)c(F)c2F)CC1)c1c(F)c(F)c(F)c(F)c1F	none (no result: Runt-CBFb FRET, Hck-Nef inh, RBBP9 inh, Runt-SMMHC FRET)
O=C(NNC(=O)C1CC(=O)N(Cc2ccccc2)C1)c1ccc(Br)cc1 (stereo unspecified)	none (no result: Runt-CBFb FRET, Hck-Nef inh, RBBP9 inh, Runt-SMMHC FRET)
CC(=O)Nc1sc2c(c1C(N)=O)CCN(Cc1ccccc1)C2	RanGTP-Impb inh 162, Runt-SMMHC FRET 130
Cc1cccc(OCC(=O)Nc2ccc(S(=O)(=O)Nc3onc(C)c3C)cc2)c1C	none (no result: Runt-CBFb FRET, Hck-Nef inh, RBBP9 inh, Runt-SMMHC FRET)
COc1ccc2c(c1)c(C(C)=O)c(C)n2-c1ccccc1OC	none (no result: M18AAP inhibitor, Runt-CBFb FRET, Hck-Nef inh, RBBP9 inh, Runt-SMMHC FRET)
N#C/C(=C(/O)COC(=O)Cc1c[nH]c2ccccc12)c1nc2ccccc2[nH]1	Hck-Nef inh 60.1 | Hck-Nef confirm active
COc1ccc2nc(N3CCC(C)CC3)c(C#N)cc2c1	RanGTP-Impb inh 45, Runt-CBFb FRET 71, Runt-SMMHC FRET 70
Clc1ccc2[nH]c3c(c2c1)CCc1cn[nH]c1-3	Hck-Nef inh 60 | Hck-Nef confirm active
COc1c(-c2ccc(O)cc2)oc2cc(O)cc(O)c2c1=O	Hck-Nef inh 53 (no result: M18AAP inhibitor, RanGTP-Impb inh, RBBP9 inh) | Hck-Nef confirm inactive
C[C@@H](CN=[N+]=[N-])CN1CC[C@H](C(C)(C)C)CCC1=O	none (no result: Runt-CBFb FRET, Hck-Nef inh, RBBP9 inh, Runt-SMMHC FRET)
COc1ccccc1C(=O)NC(=O)COC(=O)c1cc[n+]([O-])cc1	none (no result: M18AAP inhibitor, Runt-CBFb FRET, Hck-Nef inh, RBBP9 inh, Runt-SMMHC FRET)
Cc1ccc2sc(C)[n+](CCCS(=O)(=O)[O-])c2c1	none
CCCCC(=O)Nc1ccc(NC(=O)C(C)C)cn1	none
NC(=O)c1cc(Br)cc2c3c([nH]c12)CCCC3	Hck-Nef inh 57.8 | Hck-Nef confirm active
COc1ccc(-c2c(C)c3ccc(OCC(C)=O)cc3oc2=O)cc1	none
COc1ccccc1CNC(=O)/C=C/c1ccc(Br)o1	Hck-Nef inh 90.9 | Hck-Nef confirm active
O=C1COc2ccc(C(=O)CSc3nc4ccccc4c(=O)n3-c3ccc(Cl)c(Cl)c3)cc2N1	Hck-Nef inh 64 | Hck-Nef confirm inactive
CC(C(=O)Nc1ccccc1)N(c1cccc(Cl)c1)S(C)(=O)=O (stereo unspecified)	none
COc1ccc(OC)c(NC(=O)C2CCCN(S(=O)(=O)c3c(C)noc3C)C2)c1 (stereo unspecified)	none
O=c1cc(-c2ccc(O)c(O)c2)oc2cc(O)cc(O)c12	Hck-Nef inh 91 (no result: M18AAP inhibitor, RBBP9 inh) | Hck-Nef confirm active
Cc1cc(/C=C2\SC(=S)NC2=O)c(C)n1C1CC1	none
CCC(C)(C)n1nnnc1C(c1cc2cccc(C)c2[nH]c1=O)N1CCN(C(=O)c2ccco2)CC1 (stereo unspecified)	RanGTP-Impb inh 17
O=c1cc(-c2ccc(O)c(-c3c(O)cc(O)c4c(=O)cc(-c5ccc(O)cc5)oc34)c2)oc2cc(O)cc(O)c12	Hck-Nef inh 53 | Hck-Nef confirm active
N#C/C(=C\c1c[nH]c2ccccc12)C(=O)NC1CC1	none (no result: Runt-CBFb FRET, Hck-Nef inh, RBBP9 inh, Runt-SMMHC FRET)
COc1ccc(N=C2NC(=O)/C(=C\c3ccco3)S2)cc1	Hck-Nef inh 60.7 | Hck-Nef confirm inactive
Cc1c(Br)c(=O)oc2c(Br)c(O)ccc12	Hck-Nef inh 71, Runt-SMMHC FRET 86 | Hck-Nef confirm inactive
COc1ccc(/C=N/Nc2cn[nH]c(=O)c2Cl)cc1	Hck-Nef inh 72.2 | Hck-Nef confirm active
Cc1c(O)ccc2cc(S(=O)(=O)c3ccccc3)c(=O)oc12	RanGTP-Impb inh 132 (no result: Runt-CBFb FRET, Hck-Nef inh, RBBP9 inh, Runt-SMMHC FRET)
Cc1cc(NC(=O)CCC(=O)N(CC(=O)NC2CCCC2)c2ccc(C(C)C)cc2)no1	none (no result: Runt-CBFb FRET, Hck-Nef inh, RBBP9 inh, Runt-SMMHC FRET)
COc1cc(/C=C/c2sc3ccccc3[n+]2CCCS(=O)(=O)[O-])ccc1O	Hck-Nef inh 65.3 | Hck-Nef confirm inactive
Cc1c(N=C2C=C(Br)C(=O)C(Br)=C2)c(=O)n(-c2ccccc2)n1C	Hck-Nef inh 50 (no result: RanGTP-Impb inh) | Hck-Nef confirm inactive
CCN(c1ccccc1)S(=O)(=O)c1cc(C(=O)OC(C)C(=O)Nc2ccc3c(c2)OCCO3)ccc1C (stereo unspecified)	none
c1ccc2[nH]c(-c3cnco3)cc2c1	none (no result: Runt-CBFb FRET, Hck-Nef inh, RBBP9 inh, Runt-SMMHC FRET)
COc1ccc(NC(=S)N2CCN(CCN3C(=O)c4cccc5cccc(c45)C3=O)CC2)cc1	Hck-Nef inh 129 | Hck-Nef confirm inactive

Source: PubChem (several laboratories)
